The nature of data set [1]: Inhibition of H+/K+ ATPase in hog gastric mucosa. It counts as tissue-based, Sus scrofa. The method, boiled down:
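Hog gastric mucosa H+/K+-ATPase (0.5-1 µg/100 µL, with nigericin 1:1) in 4 mM Pipes/8 mM Tris pH 7.4, 0.25 M sucrose, 1 mM MgCl2, stimulated by 1 mM KCl. Compound 1e-4 to 1e-9 M final from DMSO stocks. Started with 1 mM Na-ATP, 30 min room temperature. Phosphate read by malachite green at 680 nm after 15 min.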

In data set [2] the test system is Gastric gland. The experiment in a line: Inhibition of acid secretion in rabbit intact gastric glands assessed as […] accumulation. It counts as functional, tissue-based. To be noted: Oryctolagus cuniculus. Summed up: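 Isolated gastric glands in Krebs-Henseleit with 2 mg/mL rabbit serum albumin and 2 mg/mL glucose. Incubated 30 min at 37 °C, shaking, with 0.125 µM 14C-aminopyrine at pH 7.4, stimulated by 1 mM dibutyryl cAMP, inhibitor 3 nM-100 µM. Stopped by centrifugation. Accumulation taken from pellet/supernatant radioactivity ratio. IC50 from fitted inhibition equation.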

Data set [3] concerns Rattus norvegicus. The experiment in a line: Inhibition of pentagastrin-stimulated acid secretion in intraduodenally dosed perfused Ghosh Schild rat stomach. It counts as functional. The note with it: intraduodenal. Summed up:
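Anaesthetised rat with perfused stomach: 37 °C saline at 0.5 mL/min. Effluent titrated to pH 7 with 0.01 N NaOH in 15-min fractions. Secretion driven by continuous iv pentagastrin, 1 µg/kg (1.65 mL/h). Compound given intraduodenally in 2.5 mL/kg volume 60 min after infusion start. Body temperature held at 37.8-38 °C.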

The nature of data set [4]: Dissociation constant, pKa of the compound. It is filed as physicochemical. The method, boiled down: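 Potentiometric cosolvent titration in 0.15 mol/L KCl, pH 2.0-11.0, 25 °C, methanol as cosolvent in varying portions; titrants 0.5 mol/L KOH and HCl.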
Data set [5] can be described thus: Distribution coefficient, log D of the compound. It is filed as physicochemical. The note with it: octanol/water. The method, boiled down: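 Distribution between 1-octanol and aqueous KCl measured by potentiometric titration over pH 2.0-11.0 at 25 °C.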

Structures are written as SMILES. Active and inactive are the calls of the source. The calls are words filed in the database; no cut-off is given here.

For `CC(=O)c1c(C)nc2c3c(c(C(=O)N(C)C)cn12)CC[C@@H](c1ccccc1)O3`, the pIC50 (commonly the negative decadic logarithm of the IC50, by convention in mol/L) in data set [1] is < 4. In addition, the result in data set [2] was inactive. In addition, the 50% effect level in data set [3] (ED50) was put at a dose of 0.1 µmol/kg.

Consider `Cc1ccccc1C1CCc2c(C(=O)N(C)C)cn3c(C)c(C)nc3c2O1` (racemic), for which the pKa (usually the pH at which an ionisable group is half protonated) in data set [4] amounted to 6.74. Besides, the pIC50 in data set [1] is 6.2. Further, the IC50 – broadly, the concentration that inhibits the measured activity by half – in data set [2] was 200 nM. Moreover, the ED50 (commonly the dose at which the effect has come halfway, by size or by number of responders) in data set [3] came to 0.4 µmol/kg. In addition, in data set [5], the log distribution coefficient (logD) – broadly, lipophilicity at a set pH, counting ionised and neutral species – was 2.76.

For the compound `CNC(=O)c1cn2c(C)c(C)nc2c2c1CCC(c1ccccc1)O2` (racemic), the pKa in data set [4] was 6.74. The compound further came in with a pIC50 in data set [1] of 5.6. Also, the IC50 in data set [2] was 1000 nM. In addition, it took a dose of 0.6 µmol/kg to reach the 50% effect level in data set [3] (ED50). Also, the log distribution coefficient (logD) in data set [5] was found to be 2.8.

Turning to `Cc1ccccc1[C@H]1CCc2c(C(=O)N(C)C)cn3c(C)c(C)nc3c2O1`, the pIC50 in data set [1] was 6.1. The IC50 in data set [2] is 251 nM. The compound also gave an ED50 in data set [3] of 1.3 µmol/kg.

For `Cc1nc2c3c(c(C(=O)N(C)C)cn2c1C)CC[C@@H](c1ccccc1)O3`, in data set [1], the pIC50 stood at 6.8. Moreover, in data set [2], the IC50 is 200 nM. In data set [3], this compound showed an ED50 of 0.22 µmol/kg.

With `CCc1c(C)nc2c3c(c(C(=O)N(C)C)cn12)CC[C@@H](c1ccccc1)O3`, the pIC50 in data set [1] was determined as 5.5. Further, in data set [2], the IC50 was 1260 nM. Besides, the ED50 in data set [3] was 1.2 µmol/kg.

In data set [1], `CON(C)C(=O)c1cn2c(C)c(C)nc2c2c1CC[C@@H](c1ccccc1)O2` gave a pIC50 of 5.6. This compound also gave an ED50 in data set [3] of 0.4 µmol/kg.

In data set [1], `Cc1nc2c3c(c(C(=O)N(C)C)cn2c1C)CC[C@@H](c1ccc(F)cc1)O3` yielded a pIC50 of 6.5. The IC50 in data set [2] is 158 nM. Further, the ED50 in data set [3] stood at 0.25 µmol/kg.

Consider `Cc1nc2c3c(c(C(=O)N(C)C)cn2c1Br)CC[C@@H](c1ccccc1)O3`, for which the pIC50 in data set [1] is reported as 5. In addition, the IC50 in data set [2] is 6310 nM. The compound also gave an ED50 in data set [3] of 1.5 µmol/kg.

Turning to `Cc1ccccc1[C@@H]1CCc2c(C(=O)N(C)C)cn3c(C)c(C)nc3c2O1`, the pIC50 in data set [1] was 6.3. Further, the IC50 in data set [2] was 251 nM. In data set [3], the ED50 came out at 0.4 µmol/kg.

In data set [1], `Cc1nc2c3c(c(C(=O)N4CCC4)cn2c1C)CC[C@@H](c1ccccc1)O3` registered a pIC50 of 6.4. The IC50 in data set [2] was 50.1 nM. This compound registered an ED50 in data set [3] of 0.2 µmol/kg.

As for `Cc1nc2c3c(c(C(=O)NC4CC4)cn2c1C)CC[C@@H](c1ccccc1)O3`, in data set [1], the pIC50 worked out at 5.7. The IC50 in data set [2] is 100 nM. Besides, the 50% effect level in data set [3] (ED50) was put at a dose of 0.25 µmol/kg.

In turn, `Cc1nc2c3c(c(C(=O)N4CCCC4)cn2c1C)CC[C@@H](c1ccccc1)O3` returned a pIC50 in data set [1] of 6.4. Besides, in data set [2], the IC50 is 200 nM. Further, in data set [3], the 50% effect level (ED50) was put at a dose of 1 µmol/kg.

In data set [1], `Cc1nc2c3c(c(C4=NCCO4)cn2c1C)CCC(c1ccccc1)O3` (racemic) came in with a pIC50 of 6. Further, the IC50 in data set [2] was 794 nM. The compound also had an ED50 in data set [3] of 2 µmol/kg.

`Cc1nc2c3c(c(C(=O)N(C)C)cn2c1C)CC[C@H](c1ccc(F)cc1)O3` registered a pIC50 in data set [1] of 5.7. In data set [2], the IC50 is 1000 nM. The ED50 in data set [3] was 1.5 µmol/kg.

In the case of `Cc1nc2c3c(c(C(N)=O)cn2c1C)CC[C@@H](c1ccccc1)O3`, the IC50 in data set [2] is 1580 nM. In data set [3], the ED50 came out at 1 µmol/kg.

In data set [1], `Cc1nc2c3c(c(C(=O)N(C)C)cn2c1C)CC[C@@H](c1ccccc1F)O3` gave a pIC50 of 6.3. For the same compound, the IC50 in data set [2] is 79.4 nM. In data set [3], this compound had an ED50 of 0.2 µmol/kg.

`Cc1nc2c3c(c(C(=O)N(C)C)cn2c1CO)CC[C@H](c1ccccc1)O3` returned a pIC50 in data set [1] of 4.2. For the same compound, the outcome in data set [2] was inactive. In addition, in data set [3], the ED50 was > 6 µmol/kg.

With `Cc1nc2c3c(c(C(=O)N(C)C)cn2c1CO)CC[C@@H](c1ccccc1)O3`, the pIC50 in data set [1] is 5.8. For the same compound, the IC50 in data set [2] is 7940 nM. The compound also came in with an ED50 in data set [3] of 5 µmol/kg.

Source of the values: ChEMBL document CHEMBL1138298, “Synthesis and evaluation of 7H-8,9-dihydropyrano[2,3-c]imidazo[1,2-a]pyridines as potassium-competitive acid blockers” (J Med Chem, 2007).
